This excerpt belongs to a sample that is enriched for hits.
T cruzi repl – inhibitors of intracellular T. cruzi growth, primary screen, luminescence, NIH3T3 host cells; inhibition, % (test concentration not listed); hit rate 1.4% among 300,000; T. cruzi beta-gal in NIH3T3, 90 h;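 active = mean inhibition across valid replicates above about 55%, limit read from the data; inconclusive = mean below that limit but half or more replicates reach it; inactive = mean below it, under half of replicates reach it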;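 also: signal also drops with host cell toxicity which is not excluded here; higher percent means less beta-gal luminescence so fewer parasites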
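Material: NIH/3T3 host cells with β-galactosidase reporter T. cruzi; Input: 5,000 host fibroblasts per well; Medium: DMEM, 2% fetal bovine serum; Compound: 50 nL DMSO compound solution per well; Schedule: 3 h host attachment, then at least 90 h co-culture; Detection: luminescent β-galactosidase signal after 60 min lysis.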
HSF-1 act – HSF-1 activators, primary screen, NIH3T3-HGL cells, MG132 stress, luminescence, single point | NIH3T3-HGL HSF-1 luciferase reporter, 8 h; 100% = twice DMSO control signal | activation, % at 9 µM | hit rate 1.7% among 300,000;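 active = mean replicate activation of at least 50% with a set share of replicates each reaching 50%; inconclusive = only one of those two conditions met; inactive = mean below 50% and too few replicates reaching it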
Hsp70 activator – Hsp70 transcriptional activators, primary screen, cell-based, HeLa, Hsp70 promoter luciferase, luminescence, 10 µM | HeLa Hsp70 promoter luciferase reporter; scaled: vehicle 0, proteasome-inhibitor control 100% | activation, % at 10 µM | hit rate 0.04% among 200,000;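 active = activation above the mean across all tested compounds plus 3 SD, cutoff set per campaign, cut at about 5.5% in these data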
HSF1 inhib – HSF1 inhibitors in luciferase reporter cells, primary screen, cell-based, NIH3T3, luminescence; activity change, negative = inhibition, % at 7.5 µM (by protocol); NIH3T3-HGL HSE-luciferase, MG132-induced, luminescence 8 h; active compounds read low; hit rate 0.77% among 300,000;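 active = more than half of replicate wells show activity change below -50%, luminescence cut by over half; inconclusive = some wells, but at most half, below -50%; inactive = no replicate well below -50%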;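 also: luciferase reports HSF-1 transcriptional activity via heat shock element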
L major viab – Leishmania major promastigote growth inhibition, primary screen | Leishmania major promastigotes, resazurin fluorescence viability | inhibition, % at 10 µM | hit rate 9% among 200,000; in the data active = inhibition above about 50%;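 also: promastigotes grown with compound for 44 hours at 28 °C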
A number is an active result; 0 = inactive; ? = inconclusive; - = no result shown.

SMILES	T cruzi repl	HSF-1 act	Hsp70 activator	HSF1 inhib	L major viab
Cc1ccc(C(=O)OCC(=O)c2c[nH]c3ccccc23)cc1	0	0	0	0	0
O=C(Nc1ccc2cn[nH]c2c1)c1c(Cl)cccc1Cl	0	0	0	0	0
COc1ccc(CCNC(=O)CCC(=O)Nc2nnc(C(C)C)s2)cc1OC	0	0	0	0	60.3
O=[N+]([O-])c1ccc(N2CCN(S(=O)(=O)c3ccccc3)CC2)cc1NCc1cccnc1	0	0	0	0	0
CC1=C(C(=O)OCCOC(C)C)C(c2cc3c(cc2Br)OCO3)CC(=O)N1 (stereo not given)	0	0	0	0	98
Cc1noc(C)c1S(=O)(=O)N(CC(=O)NC1CCC(C)CC1)c1ccc(C(C)C)cc1 (stereo not given)	0	0	-	0	-
COc1cc(C(CCN2CCCC2)c2c(OC)cc(OC)c3c(-c4ccccc4)cc(=O)oc23)cc(OC)c1OC (stereo not given)	57.6	0	-	0	-
COc1ccc(C(=O)Nc2ccccc2C(=O)NC(Cc2ccc(O)cc2)C(=O)NNC(=O)c2ccc(C)cc2)cc1 (stereo not given)	0	0	0	0	0
O=C(Nc1ccccc1)c1ccc(-c2ccccc2)s1	0	0	0	0	0
COc1ccc(NC(=O)N(Cc2ccc3c(c2)OCO3)C2CC(=O)N(c3ccc(OC)cc3)C2=O)cc1 (stereo not given)	0	0	0	0	0
FC(F)(F)c1cccc(NC(=S)NNC(=S)Nc2cccc(C(F)(F)F)c2)c1	55	0	-	0	-
Cc1c(-c2ccccc2)oc2c(C(=O)OCC(=O)Nc3ccc(C(N)=O)cc3)cccc2c1=O	0	?	0	0	53
COC(=O)c1ccccc1NC(=O)c1nc(S(=O)(=O)Cc2ccccc2)ncc1Cl	0	0	-	0	-
O=C(O)CSCC(=O)Nc1ccc(C2CCCCC2)cc1	0	0	0	-78.4	0
CC(=O)c1cc2c(cc1NC(=O)CSc1nc3ccccc3[nH]1)OCO2	0	0	0	0	0
Cc1ccc(NC(=O)CSCC(=O)Nc2cc(Cl)ccc2N2CCN(C)CC2)cc1	0	0	-	0	-
Cc1sc(NC(=O)c2ccccc2)c(C(c2ccc(Cl)cc2)N2CCN(CCO)CC2)c1C (stereo not given)	0	0	0	0	95
COc1ccc(CN(C)Cc2c(O)ccc3ccccc23)cc1	0	218.6	-	0	-
Cc1ccc2oc(=O)cc(CN3CCN(C/C=C/c4ccccc4)CC3)c2c1	56.6	0	-	0	-
CCC(C)C(=O)Nc1nc(C)c(-c2csc(Nc3cc(Cl)ccc3OC)n2)s1 (stereo not given)	0	0	0	0	0
O=S(=O)(NCCCN1CCOCC1)c1ccc2ccccc2c1	0	0	0	0	90.7
O=P(C(=NCCO)NO)(N1CCOCC1)N1CCOCC1	0	0	-	0	-
Cc1cc(NC(=O)CSc2nnc(-c3ccc([N+](=O)[O-])cc3)o2)no1	0	0	-	0	-
Cc1ccc(S(=O)(=O)/N=C(/Nc2ccc3[nH]c(=O)[nH]c3c2)c2ccc(F)cc2)cc1	0	0	0	0	0
CCCC(=O)Nc1nnc(S(=O)(=O)N(CC)c2ccccc2)s1	0	0	-	0	-
SMILES	T cruzi repl	HSF-1 act	Hsp70 activator	HSF1 inhib	L major viab
COc1cc(C2NC(=S)NC3=C2CCc2ccccc23)cc(OC)c1OC (stereo not given)	0	0	0	0	0
CC(C(=O)NC(=O)NC1CCCCC1)N1CCN(C(c2ccccc2)c2ccccc2)CC1 (stereo not given)	0	0	0	0	0
Cc1ccc2c(c1)C(c1ccccc1)N(C(=O)c1c(F)cccc1Cl)CC(=O)N2 (stereo not given)	0	0	-	0	-
Cc1cc(N/C=C/C(=O)c2ccc(Br)cc2)no1	0	55	0	0	0
COc1ccc(C2C=C(c3ccc(C)c(C)c3)Nc3ncnn32)c(OC)c1OC (stereo not given)	0	0	0	0	80
O=c1c(Cl)c(NCc2ccco2)cnn1C12CC3CC(CC(C3)C1)C2	0	0	0	0	0
Cc1ccc(-n2nnnc2SCC(=O)Nc2cccc(NC(=O)c3ccco3)c2)cc1C	0	0	0	0	66.4
COCCn1c(=O)[nH]c2cc(C(=O)NC3CCCCCC3)ccc2c1=O	0	0	0	-72	0
CCC(C)C(=O)Nc1nc(C)c(-c2csc(Nc3cc(OC)ccc3OC)n2)s1 (stereo not given)	0	0	0	0	57
CCOc1ccc(N(CC(=O)N2CCCC2)S(=O)(=O)c2ccc(Cl)cc2)cc1	0	0	-	0	-
Fc1ccc(NC(=S)N2CCN(c3ccccn3)CC2)cc1Cl	0	0	-	0	-
N=c1c2c(ncn1CCCO)Oc1c(ccc3ccccc13)C2c1ccccc1 (stereo not given)	0	0	-	-65.7	-
Cc1ccsc1CNC12CC3CC(CC(C3)C1)C2	0	0	0	0	0
c1ccc(-c2nn[nH]n2)cc1	0	0	-	0	-
CCN1CCN(C(=O)c2ccc(N3CC4CC(C3)c3cccc(=O)n3C4)c(NC(=O)c3cc(OC)cc(OC)c3)c2)CC1 (stereo not given)	0	0	-	0	-
CC(CCc1ccccc1)NC(=O)c1ccc(NC(=O)c2ccccc2)cc1 (stereo not given)	0	0	0	0	0
NC(=O)C1CCN(C2=C(Cl)C(=O)c3ccccc3C2=O)CC1	59	75	0	0	99
O=C(NC1CCCCC1)C(c1ccc(O)cc1)N(CC1CCCO1)C(=O)C1COc2ccccc2O1 (stereo not given)	0	0	0	0	50
COc1cccc(C(=O)C2CCCN(Cc3cn(CC(N)=O)c4ccccc34)C2)c1 (stereo not given)	0	0	0	0	0
CC1Sc2ccc(S(=O)(=O)CCC(=O)NCc3ccc(Cl)cc3)cc2NC1=O (stereo not given)	0	0	-	0	-
COc1ccc(NC(=O)c2cc3ccccc3o2)cc1OC	0	0	-	0	-
O=C(NC(NC(=S)Nc1cccc(Cl)c1)C(Cl)(Cl)Cl)OCc1ccccc1 (stereo not given)	0	0	0	0	100
Cc1ccc(NS(=O)(=O)c2ccc3c(c2)CC(=O)N3)cc1C	0	0	-	0	-
Cc1ccc(SCC(=O)Nc2ccc(F)cc2[N+](=O)[O-])cc1C	0	0	0	0	0
C/C(=N/NC(=O)CNC(=O)c1ccccn1)c1ccc([N+](=O)[O-])cc1	0	0	0	-81	0
SMILES	T cruzi repl	HSF-1 act	Hsp70 activator	HSF1 inhib	L major viab
CN(C)CCCN(C(=O)c1cc2cc([N+](=O)[O-])ccc2s1)c1nc2cc3c(cc2s1)OCCO3	63.0	0	-	0	-
S=c1[nH]nc(-c2ccncc2)n1Cc1ccco1	0	0	0	-69	0
CC(C)CC(C(=O)OCC(=O)c1c(N)n(C)c(=O)n(C)c1=O)N1C(=O)c2ccccc2C1=O (stereo not given)	0	0	0	0	57
O=C(N/N=C/c1cc(Br)c(O)c(Br)c1O)c1ccc2c(c1)OCCO2	0	0	-	0	-
COc1ccc(C2C(C(C)=O)=C(O)C(=O)N2c2ccc(C)cc2)cc1 (stereo not given)	0	60.6	-	0	-
COc1ccc(-c2nc(CSCC(=O)NCCCN3CCCC3=O)c(C)o2)cc1OC	0	0	-	0	-
CCN(CCCC(=O)c1ccc(F)cc1)CCc1ccccc1	58	0	-	0	-
COc1ccc(-c2c(C)nn3c(NC4CCCC4)cc(C)nc23)cc1OC	0	62	-	0	-

Screens (PubChem)
